How the values were obtained:
Type in all cases: functional
KM12 [1] = assay: Anticancer activity against Homo sapiens (human) KM12 cells by SRB assay
How it was run: (§1)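 NCI 60-line panel, five tenfold dilutions from 10−4 to 10−8 M, growth read by sulforhodamine B staining against untreated controls. From the dose–response per line: GI50 (molar concentration giving half growth inhibition), TGI (molar concentration giving total growth inhibition, cytostatic) and LC50 (molar concentration killing 50% of initial cells, cytotoxic).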

A498 = assay: Anticancer activity against Homo sapiens (human) A498 cells assessed as cell growth at 10 uM by SRB assay; settings: read-out: Activity
How it was run: (§2)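 NCI 60-cell human tumour panel (nine cancer types) screened at one concentration, 10−5 M. Cell growth estimated by sulforhodamine B protein staining and reported as percent growth of treated cells relative to untreated controls.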

HT-29 = assay: Anticancer activity against Homo sapiens (human) HT-29 cells by SRB assay; how it was run: as §1
NCI-H522 = assay: Anticancer activity against Homo sapiens (human) NCI-H522 cells by SRB assay
How it was run: (§3)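 Five-dose NCI 60-cell-line panel testing at tenfold dilutions from 10−4 to 10−8 M, with growth read by sulforhodamine B protein staining. For each cell line: GI50 is the molar concentration giving half growth inhibition; TGI is total growth inhibition (cytostatic); LC50 is the molar concentration killing 50% of the initial cells (cytotoxic).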

SK-MEL-2 = assay: Anticancer activity against Homo sapiens (human) SK-MEL-2 cells assessed as cell growth at 10 uM by SRB assay; settings: read-out: Activity
How it was run: (§4)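 Single-dose screen in the NCI 60-human-tumour-cell-line panel (nine cancer types) at 10−5 M. Cell growth was estimated by sulforhodamine B protein staining and reported as percent growth of treated cells relative to untreated controls.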

EKVX = assay: Anticancer activity against Homo sapiens (human) EKVX cells by SRB assay; how it was run: as §1
OVCAR-4 = assay: Anticancer activity against Homo sapiens (human) OVCAR4 cells assessed as cell growth at 10 uM by SRB assay; settings: read-out: Activity; how it was run: as §4
[2] = Anticancer activity against Homo sapiens (human) NCI-322M cells assessed as cell growth at 10 uM by SRB assay; settings: read-out: Activity; how it was run: as §4
SK-MEL-5 = assay: Anticancer activity against Homo sapiens (human) SK-MEL-5 cells assessed as cell growth at 10 uM by SRB assay; settings: read-out: Activity; how it was run: as §4
786-0 [3] = assay: Anticancer activity against Homo sapiens (human) 786-0 cells assessed as cell growth at 10 uM by SRB assay; settings: read-out: Activity; how it was run: as §2
SF-295 = assay: Anticancer activity against Homo sapiens (human) SF295 cells by SRB assay; how it was run: as §3
M14 = assay: Anticancer activity against Homo sapiens (human) M14 cells assessed as cell growth at 10 uM by SRB assay; settings: read-out: Activity; how it was run: as §2
DU-145 = assay: Anticancer activity against Homo sapiens (human) DU145 cells by SRB assay; how it was run: as §1
OVCAR-8 [4] = assay: Anticancer activity against Homo sapiens (human) OVCAR8 cells assessed as cell growth at 10 uM by SRB assay; settings: read-out: Activity; how it was run: as §4
OVCAR-8 [5] = assay: Anticancer activity against Homo sapiens (human) OVCAR8 cells by SRB assay; how it was run: as §3
NCI/ADR-RES = assay: Anticancer activity against Homo sapiens (human) NCI/ADR-RES cells by SRB assay; how it was run: as §3
SNB-75 [6] = assay: Anticancer activity against Homo sapiens (human) SNB75 cells assessed as cell growth at 10 uM by SRB assay; settings: read-out: Activity; how it was run: as §4
SN12C [7] = assay: Anticancer activity against Homo sapiens (human) SN12C cells assessed as cell growth at 10 uM by SRB assay; settings: read-out: Activity; how it was run: as §4
COLO 205 = assay: Anticancer activity against Homo sapiens (human) COLO205 cells assessed as cell growth at 10 uM by SRB assay; settings: read-out: Activity; how it was run: as §2
SNB-19 = assay: Anticancer activity against Homo sapiens (human) SNB19 cells assessed as cell growth at 10 uM by SRB assay; settings: read-out: Activity; how it was run: as §4
KM12 [8] = assay: Anticancer activity against Homo sapiens (human) KM12 cells assessed as cell growth at 10 uM by SRB assay; settings: read-out: Activity; how it was run: as §2
786-0 [9] = assay: Anticancer activity against Homo sapiens (human) 786-0 cells by SRB assay; how it was run: as §1
SNB-75 [10] = assay: Anticancer activity against Homo sapiens (human) SNB75 cells by SRB assay; how it was run: as §3
MDA-MB-468 = assay: Anticancer activity against Homo sapiens (human) MDA-MB-468 cells assessed as cell growth at 10 uM by SRB assay; settings: read-out: Activity; how it was run: as §4
MDA-MB-231 [11] = assay: Anticancer activity against Homo sapiens (human) MDA-MB-231/ATCC cells by SRB assay; how it was run: as §1
A549 = assay: Anticancer activity against Homo sapiens (human) A549/ATCC cells by SRB assay; how it was run: as §1
MDA-MB-231 [12] = assay: Anticancer activity against Homo sapiens (human) MDA-MB-231/ATCC cells assessed as cell growth at 10 uM by SRB assay; settings: read-out: Activity; how it was run: as §2
[13] = Anticancer activity against Homo sapiens (human) NCI-322M cells by SRB assay; how it was run: as §3
K562 = assay: Anticancer activity against Homo sapiens (human) K562 cells assessed as cell growth at 10 uM by SRB assay; settings: read-out: Activity; how it was run: as §2
NCI-H460 = assay: Anticancer activity against Homo sapiens (human) NCI-H460 cells assessed as cell growth at 10 uM by SRB assay; settings: read-out: Activity; how it was run: as §4
SW-620 = assay: Anticancer activity against Homo sapiens (human) SW620 cells assessed as cell growth at 10 uM by SRB assay; settings: read-out: Activity
How it was run: (§5)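 NCI 60-cell human tumour panel (leukemia, melanoma, lung, colon, CNS, breast, ovarian, prostate, renal lines) given a single 10−5 M dose. Growth is expressed as percent growth of treated cells relative to untreated controls, with cell growth/viability estimated by sulforhodamine B protein staining.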

SK-MEL-28 = assay: Anticancer activity against Homo sapiens (human) SK-MEL-28 cells by SRB assay; how it was run: as §3
SK-OV-3 = assay: Anticancer activity against Homo sapiens (human) SKOV3 cells assessed as cell growth at 10 uM by SRB assay; settings: read-out: Activity; how it was run: as §4
T47D = assay: Anticancer activity against Homo sapiens (human) T47D cells assessed as cell growth at 10 uM by SRB assay; settings: read-out: Activity; how it was run: as §5
NCI-H23 = assay: Anticancer activity against Homo sapiens (human) NCI-H23 cells by SRB assay; how it was run: as §3
MOLT-4 = assay: Anticancer activity against Homo sapiens (human) MOLT4 cells assessed as cell growth at 10 uM by SRB assay; settings: read-out: Activity; how it was run: as §4
SN12C [14] = assay: Anticancer activity against Homo sapiens (human) SN12C cells by SRB assay; how it was run: as §3
[15] = read-out: pLC50 (the source's name) (converted)

## O=c1sc2c(Cl)nc(-c3ccccc3)nc2n1-c1ccccc1
KM12 [1]
  GI50: 81.3 µM
A498
  growth at 10 µM: 44%
HT-29
  GI50: 3.89 µM
HT-29; read-out: pTGI (converted)
  TGI: 19.1 µM
NCI-H522
  GI50: 1.23 µM
NCI-H522; read-out: pTGI (converted)
  TGI: 3.02 µM
SK-MEL-2
  growth at 10 µM: 48%
EKVX
  GI50: 25.7 µM
OVCAR-4
  growth at 10 µM: 31%
[2]
  growth at 10 µM: 62%
SK-MEL-5
  growth at 10 µM: 60%
786-0 [3]
  growth at 10 µM: 41%
SF-295
  GI50: 57.5 µM
M14
  growth at 10 µM: 16%
DU-145
  GI50: 4.68 µM
DU-145; [15]
  CC50: 81.3 µM
DU-145; read-out: pTGI (converted)
  TGI: 23.4 µM
OVCAR-8 [4]
  growth at 10 µM: -45%
OVCAR-8 [5]
  GI50: 2.04 µM
OVCAR-8 [5]; read-out: pTGI
  TGI: 43.7 µM
NCI/ADR-RES
  GI50: 21.4 µM
SNB-75 [6]
  growth at 10 µM: 12%
SN12C [7]
  growth at 10 µM: 43%
COLO 205
  growth at 10 µM: 52%
SNB-19
  growth at 10 µM: 70%
KM12 [8]
  growth at 10 µM: 81%
786-0 [9]
  GI50: 7.08 µM
786-0 [9]; read-out: pTGI (converted)
  TGI: 56.2 µM
SNB-75 [10]
  GI50: 1.86 µM
SNB-75 [10]; [15]
  CC50: 56.2 µM
SNB-75 [10]; read-out: pTGI (converted)
  TGI: 13.8 µM
MDA-MB-468
  growth at 10 µM: 20%
MDA-MB-231 [11]
  GI50: 6.31 µM
A549
  GI50: 43.7 µM
MDA-MB-231 [12]
  growth at 10 µM: 37%
[13]
  GI50: 14.1 µM
[13]; read-out: pTGI (converted)
  TGI: 58.9 µM
K562
  growth at 10 µM: 19%
NCI-H460
  growth at 10 µM: 78%
SW-620
  growth at 10 µM: -4%
SK-MEL-28
  GI50: 3.39 µM
  LC50: 69.2 µM
SK-MEL-28; read-out: pTGI (converted)
  TGI: 13.2 µM
SK-OV-3
  growth at 10 µM: 81%
T47D
  growth at 10 µM: 57%
NCI-H23
  GI50: 3.63 µM
NCI-H23; read-out: pTGI (converted)
  TGI: 30.9 µM
MOLT-4
  growth at 10 µM: 54%
SN12C [14]
  GI50: 7.41 µM

Source: ChEMBL document CHEMBL3045605, “Synthesis and anticancer evaluation of novel 3,5-diaryl-thiazolo[4,5-d]pyrimidin-2-one derivatives” (2013)
